Each block holds one compound with its values, some of them ahead of it. Calls of active or inactive are those of the source. No cut-off for these calls is given here.
What was measured:
[1] = target: T1, Biotin--protein ligase (Homo sapiens) (UniProt P50747); assay: Inhibition of human recombinant HLCS using P67 as substrate at 500 uM after 2 hrs relative to vehicle-treated control
T1 sequence (whole entry): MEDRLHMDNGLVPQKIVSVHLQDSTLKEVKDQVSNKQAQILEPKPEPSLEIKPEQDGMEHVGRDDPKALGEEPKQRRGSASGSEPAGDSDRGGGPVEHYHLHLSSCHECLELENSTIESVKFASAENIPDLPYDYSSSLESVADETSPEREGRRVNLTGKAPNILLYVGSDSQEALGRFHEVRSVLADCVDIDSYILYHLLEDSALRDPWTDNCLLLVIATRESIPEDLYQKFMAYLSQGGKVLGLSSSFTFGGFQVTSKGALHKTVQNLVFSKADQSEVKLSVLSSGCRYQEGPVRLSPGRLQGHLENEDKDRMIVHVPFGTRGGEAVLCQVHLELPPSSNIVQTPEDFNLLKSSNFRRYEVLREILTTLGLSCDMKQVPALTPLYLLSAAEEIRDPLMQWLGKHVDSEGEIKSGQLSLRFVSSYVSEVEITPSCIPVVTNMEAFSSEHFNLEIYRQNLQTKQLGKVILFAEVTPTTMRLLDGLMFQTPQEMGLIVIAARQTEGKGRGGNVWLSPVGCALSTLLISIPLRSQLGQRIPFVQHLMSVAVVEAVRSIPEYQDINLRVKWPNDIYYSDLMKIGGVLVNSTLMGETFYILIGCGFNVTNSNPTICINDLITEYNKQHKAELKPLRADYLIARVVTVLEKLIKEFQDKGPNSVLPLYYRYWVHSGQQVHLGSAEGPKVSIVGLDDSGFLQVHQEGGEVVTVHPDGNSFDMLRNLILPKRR

[2] = Binding affinity to Staphylococcus aureus biotin protein ligase
[3] = target: T1, Biotin--protein ligase (Homo sapiens); assay: Competitive inhibition of human recombinant HLCS using P67 as substrate by Western blotting analysis in presence of biotin
Summary of the method: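 Recombinant HLCS (30 nM) with 2 µM p67 and the activity-assay cofactors; inhibitor fixed at 250 µM or absent, biotin varied 0-360 µM. Reactions stopped with Tricine loading dye and 95°C for 10 min. Biotinylated p67 detected by Western blot with anti-biotin and infrared imaging.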

[4] = target: T1, Biotin--protein ligase (Homo sapiens); assay: (§1) Inhibition of human recombinant HLCS using P67 as substrate after 2 hrs relative to vehicle-treated control
Biotin--protein ligase = target: T2, Biotin--protein ligase (Homo sapiens, UniProt P50747); assay: as §1
T2 sequence (P50747 whole entry): T1 sequence (whole entry)

[5] = Selectivity for Staphylococcus aureus biotin protein ligase over human HLCS

- inhibition [3]: inactive
Compound: COP(=O)(O)CC(=O)CCCC[C@@H]1SC[C@@H]2NC(=O)N[C@@H]21

- inhibition [3]: Active
- inhibition [4]: Dose-dependent effect
- IC50 (Biotin--protein ligase): 39.7 µM
- Ki (Biotin--protein ligase): 2 µM
- inhibition [1]: 81.3%
Compound: Nc1ncnc2c1ncn2[C@@H]1O[C@H](COP(=O)(O)CC(=O)CCCC[C@@H]2SC[C@@H]3NC(=O)N[C@@H]32)[C@@H](O)[C@H]1O

- inhibition [3]: Active
- IC50 (Biotin--protein ligase): 204 µM
- Ki (Biotin--protein ligase): 10.4 µM
- inhibition [1]: 67.7%
Compound: Nc1ncnc2c1ncn2[C@@H]1O[C@H](COP(=O)(O)CC(O)CCCC[C@@H]2SC[C@@H]3NC(=O)N[C@@H]32)[C@@H](O)[C@H]1O (stereo partly drawn)

The next lines start with the compound.

Compound: Nc1ncnc2c1ncn2[C@@H]1O[C@H](COP(=O)(O)OCCCCC[C@@H]2SC[C@@H]3NC(=O)N[C@@H]32)[C@@H](O)[C@H]1O
- inhibition [1]: 98%
- Ki [2]: 0.03 µM

Compound: Nc1ncnc2c1ncn2[C@@H]1O[C@H](Cn2cc(CCCC[C@@H]3SC[C@@H]4NC(=O)N[C@@H]43)nn2)[C@@H](O)[C@H]1O
- Selectivity ratio [5]: > 1100

Reference: ChEMBL document CHEMBL3352558, “β-Keto and β-hydroxyphosphonate analogs of biotin-5'-AMP are inhibitors of holocarboxylase synthetase” (Bioorg Med Chem Lett, 2014)
